Columns and labels:
[1] = AUC (0 to t) in patient with end-stage renal disease at 200 mg, po disease as two single doses 2 hrs before dialysis separated by 1 week washout period; assay type: ADME, organism-based; settings: human, plasma
Method in brief: (§1)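 Single oral telbivudine dose. Heparinized blood was drawn predose and up to 48 h postdose, with extra paired dialyzer samples for predialysis dosing. Plasma was stored at –20°C and assayed by validated HPLC-MS/MS (LLOQ 10 ng/ml, range 10–5,000 ng/ml). Noncompartmental analysis: AUC0-t by linear trapezoidal rule to last measurable concentration; AUC0-∞ = AUC0-t + Ct/kel.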

[2] = AUC (0 to t) in patient with end-stage renal disease at 200 mg, po administered as two single doses within 2 hrs of after completion of dialysis separated by 1 week washout period; assay type: ADME, organism-based; settings: human, plasma; method in brief: as §1
Homo sapiens = assay: AUC (0 to infinity) in human with normal renal function at 600 mg, po administered as single dose; assay type: ADME, organism-based, Plasma; parameters: dose 600 mg, route oral, time infinity; settings: in vivo; method in brief: as §1
[3] = AUC (0 to infinity) in patient with mild renal impairment at 600 mg, po administered as single dose; assay type: ADME, organism-based; parameters: dose 600 mg, route oral, time infinity; settings: human, plasma; method in brief: as §1
[4] = AUC (0 to infinity) in patient with moderate renal impairment at 400 mg, po administered as single dose; assay type: ADME, organism-based; parameters: dose 400 mg, time infinity, route oral; settings: human, plasma; method in brief: as §1
[5] = AUC (0 to infinity) in patient with severe renal impairment at 200 mg, po administered as single dose; assay type: ADME, organism-based; parameters: dose 200 mg, route oral, time infinity; settings: human, plasma; method in brief: as §1
[6] = AUC (0 to infinity) in patient with end-stage renal disease at 200 mg, po administered as two single doses 2 hrs before dialysis separated by 1 week washout period; assay type: ADME, organism-based; parameters: dose 200 mg, route oral, time infinity; settings: human, plasma; method in brief: as §1
[7] = AUC (0 to infinity) in patient with end-stage renal disease at 200 mg, po administered as two single doses within 2 hrs of after completion of dialysis separated by 1 week washout period; assay type: ADME, organism-based; parameters: dose 200 mg, time infinity, route oral; settings: human, plasma; method in brief: as §1
[8] = Tmax in human with normal renal function at 600 mg, po administered as single dose; assay type: ADME, organism-based; settings: in vivo
Method in brief: (§2)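 Single oral dose. Plasma was frozen at –20°C. Assay by validated HPLC-MS/MS (LLOQ 10 ng/ml, calibration 10–5,000 ng/ml, m/z 243.0→127.1). Tmax was read directly from the concentration-time data, with noncompartmental analysis.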

[9] = Tmax in patient with mild renal impairment at 600 mg, po administered as single dose; assay type: ADME, organism-based; settings: human, in vivo; method in brief: as §2
[10] = Tmax in patient with moderate renal impairment at 400 mg, po administered as single dose; assay type: ADME, organism-based; settings: human, in vivo; method in brief: as §2
[11] = Tmax in patient with severe renal impairment at 200 mg, po administered as single dose; assay type: ADME, organism-based; settings: human, in vivo; method in brief: as §2
[12] = Tmax in patient with end-stage renal disease at 200 mg, po administered as two single doses 2 hrs before dialysis separated by 1 week washout period; assay type: ADME, organism-based; settings: human, in vivo
Method in brief: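 ESRD subjects dosed orally before dialysis, with a 3.5–4 h hemodialysis session starting 2 h post-dose. Blood was drawn predose and at 0.5, 0.75, 1, 2, 3.75–4, 5.5–6, 8, 12, 16, 20, 24, 28, 32, 36 and 48 h. Paired pre/postdialyzer samples were taken at the dialysis time points. Plasma telbivudine by HPLC-MS/MS. Tmax taken directly from the observed data.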

[13] = Tmax in patient with end-stage renal disease at 200 mg, po administered as two single doses within 2 hrs of after completion of dialysis separated by 1 week washout period; assay type: ADME, organism-based; settings: human, in vivo; method in brief: as §2
[14] = Elimination half life in human with normal renal function at 600 mg, po administered as single dose; assay type: ADME, organism-based; settings: in vivo, read-out: beta t1/2 (converted)
Method in brief: (§3)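 Half-lives came from noncompartmental analysis of plasma LC-MS/MS concentrations over 48 h after a single oral dose. Terminal and initial-decline t1/2 were calculated as 0.693/k, with each rate constant derived by stripping and linear regression.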

[15] = Elimination half life in patient with mild renal impairment at 600 mg, po administered as single dose; assay type: ADME, organism-based; settings: human, in vivo, read-out: beta t1/2 (converted); method in brief: as §3
[16] = Elimination half life in patient with moderate renal impairment at 400 mg, po administered as single dose; assay type: ADME, organism-based; settings: human, in vivo, read-out: beta t1/2 (converted); method in brief: as §3
[17] = Elimination half life in patient with severe renal impairment at 200 mg, po administered as single dose; assay type: ADME, organism-based; settings: human, in vivo, read-out: beta t1/2 (converted); method in brief: as §3
[18] = Elimination half life in patient with end-stage renal disease at 200 mg, po administered as two single doses 2 hrs before dialysis separated by 1 week washout period; assay type: ADME, organism-based; settings: human, in vivo, read-out: beta t1/2 (converted); method in brief: as §3
[19] = Elimination half life in patient with end-stage renal disease at 200 mg, po administered as two single doses within 2 hrs of after completion of dialysis separated by 1 week washout period; assay type: ADME, organism-based; settings: human, in vivo, read-out: beta t1/2 (converted); method in brief: as §3
[20] = Initial decline half life in human with normal renal function at 600 mg, po administered as single dose; assay type: ADME, organism-based; settings: in vivo, read-out: alphat1/2 (converted); method in brief: as §3
[21] = Initial decline half life in patient with mild renal impairment at 600 mg, po administered as single dose; assay type: ADME, organism-based; settings: human, in vivo, read-out: alphat1/2 (converted); method in brief: as §3
[22] = Initial decline half life in patient with moderate renal impairment at 400 mg, po administered as single dose; assay type: ADME, organism-based; settings: human, in vivo, read-out: alphat1/2 (converted); method in brief: as §3
[23] = Initial decline half life in patient with severe renal impairment at 200 mg, po administered as single dose; assay type: ADME, organism-based; settings: human, in vivo, read-out: alphat1/2 (converted); method in brief: as §3
[24] = Initial decline half life in patient with end-stage renal disease at 200 mg, po administered as two single doses within 2 hrs of after completion of dialysis separated by 1 week washout period; assay type: ADME, organism-based; settings: human, in vivo, read-out: alphat1/2 (converted); method in brief: as §3
[25] = Cmax in patient with mild renal impairment at 600 mg, po administered as single dose; assay type: ADME, organism-based; parameters: dose 600 mg, route oral; settings: human, in vivo
Method in brief: (§4)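 Plasma telbivudine after one oral dose, sampled predose through 48 h and quantified by validated LC-MS/MS (LLOQ 10 ng/ml, transition 243.0→127.1 m/z). Cmax was read directly from the observed concentration-time data.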

[26] = Cmax in patient with moderate renal impairment at 400 mg, po administered as single dose; assay type: ADME, organism-based; parameters: dose 400 mg, route oral; settings: human, in vivo; method in brief: as §4
[27] = Cmax in patient with severe renal impairment at 200 mg, po administered as single dose; assay type: ADME, organism-based; parameters: dose 200 mg, route oral; settings: human, in vivo; method in brief: as §4

Compound: Cc1cn([C@@H]2C[C@@H](O)[C@H](CO)O2)c(=O)[nH]c1=O [TELBIVUDINE]
- AUC(0-t) [1]: 26500 ng·h/mL
- AUC(0-t) [2]: 41800 ng·h/mL
- AUC (Homo sapiens): 28500 ng·h/mL
- AUC(0-inf) [3]: 32500 ng·h/mL
- AUC(0-inf) [4]: 36000 ng·h/mL
- AUC(0-inf) [5]: 32500 ng·h/mL
- AUC(0-inf) [6]: 43400 ng·h/mL
- AUC(0-inf) [7]: 67400 ng·h/mL
- Tmax [8]: 4 h
- Tmax [9]: 4 h
- Tmax [10]: 4 h
- Tmax [11]: 4 h
- Tmax [12]: 8 h
- Tmax [13]: 3.5 h
- half-life [14]: 20.5 h
- half-life [15]: 26.7 h
- half-life [16]: 31.2 h
- half-life [17]: 32.9 h
- half-life [18]: 35.2 h
- half-life [19]: 37.9 h
- half-life [20]: 2.32 h
- half-life [21]: 3.42 h
- half-life [22]: 3.82 h
- half-life [23]: 4.5 h
- half-life [24]: 4.87 h
- Cmax [25]: 3200 ng/mL
- Cmax [26]: 2800 ng/mL
- Cmax [27]: 1600 ng/mL

Source: ChEMBL document CHEMBL1153546, “Pharmacokinetics of telbivudine in subjects with various degrees of renal impairment” (Antimicrob Agents Chemother, 2007)
